Activity calls are given as the source filed them. The calls are words filed in the database; no cut-off is given here.
Experiments:
[1] = Displacement of [3H]muscimol from GABAA receptor in rat synaptic membrane after 60 mins by scintillation counting analysis; type: cell membranes
Summary of the method: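 Membranes from cortex and central hemispheres of male SPRD rat brains, washed repeatedly in 50 mM Tris-HCl pH 7.4. 70–80 μg protein per well incubated with [3H]muscimol. Separated by GF/C filtration with ice-cold buffer washes; bound radioactivity counted by scintillation. Nonspecific binding defined with 1.0 mM GABA.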

[2] = target: T1, Gamma-aminobutyric acid receptor subunit rho-1 (Homo sapiens, UniProt P24046); test: Agonist activity at human GABAA rho1 receptor expressed in TSA201 cells at 300 to 500 uM after 1 min by FLIPR assay; type: cell-based
[3] = target: T1, Gamma-aminobutyric acid receptor subunit rho-1; test: Agonist activity at human GABAA rho1 receptor expressed in TSA201 cells after 1 min by FLIPR assay; type: cell-based
Summary of the method: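 tsA201 cells transfected with 5 μg human ρ1 cDNA, then plated on poly-D-lysine plates for 16–24 h. Loaded with FLIPR membrane potential blue dye in Krebs buffer (pH 7.4), 30 min at 37 °C. Emission at 560 nm (excitation 530 nm) recorded before and up to 1 min after agonist addition. Curves fitted from ΔFU; duplicate, at least three times.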

[4] = target: T2, GABA-A receptor; alpha-1/beta-2/gamma-2 (Homo sapiens, UniProt P14867+P18507+P47870); test: Agonist activity at human GABAA alpha1beta2gamma2S receptor expressed in TSA201 cells after 1 min by FLIPR assay; type: cell-based
T2 sequence (P14867 whole entry): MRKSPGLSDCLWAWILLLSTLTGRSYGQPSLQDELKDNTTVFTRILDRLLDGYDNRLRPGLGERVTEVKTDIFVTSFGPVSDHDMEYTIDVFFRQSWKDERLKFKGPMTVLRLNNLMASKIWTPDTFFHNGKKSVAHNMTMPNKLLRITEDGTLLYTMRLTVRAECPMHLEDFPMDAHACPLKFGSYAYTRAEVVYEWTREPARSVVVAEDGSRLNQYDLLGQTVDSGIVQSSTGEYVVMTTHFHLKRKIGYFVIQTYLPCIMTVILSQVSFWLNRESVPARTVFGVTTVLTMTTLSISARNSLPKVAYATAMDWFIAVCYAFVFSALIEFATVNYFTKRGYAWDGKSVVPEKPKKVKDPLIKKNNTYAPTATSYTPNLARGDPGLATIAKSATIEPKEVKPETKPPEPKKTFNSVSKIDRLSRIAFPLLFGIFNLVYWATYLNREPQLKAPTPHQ
T2 sequence (P47870 whole entry): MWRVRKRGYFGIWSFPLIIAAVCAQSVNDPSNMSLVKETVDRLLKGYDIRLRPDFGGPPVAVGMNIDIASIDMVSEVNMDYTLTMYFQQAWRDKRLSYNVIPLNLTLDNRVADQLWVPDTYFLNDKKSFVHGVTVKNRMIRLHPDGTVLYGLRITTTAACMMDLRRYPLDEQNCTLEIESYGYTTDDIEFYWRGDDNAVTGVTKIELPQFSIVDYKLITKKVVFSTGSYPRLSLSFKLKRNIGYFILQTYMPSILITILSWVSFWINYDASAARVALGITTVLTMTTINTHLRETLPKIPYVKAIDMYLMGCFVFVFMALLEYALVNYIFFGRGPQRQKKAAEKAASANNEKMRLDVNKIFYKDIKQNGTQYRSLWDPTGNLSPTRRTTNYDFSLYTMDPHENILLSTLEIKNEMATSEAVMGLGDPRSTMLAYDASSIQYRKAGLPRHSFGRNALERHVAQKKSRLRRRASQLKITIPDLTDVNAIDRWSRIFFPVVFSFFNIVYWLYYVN
T2 sequence (P18507 whole entry): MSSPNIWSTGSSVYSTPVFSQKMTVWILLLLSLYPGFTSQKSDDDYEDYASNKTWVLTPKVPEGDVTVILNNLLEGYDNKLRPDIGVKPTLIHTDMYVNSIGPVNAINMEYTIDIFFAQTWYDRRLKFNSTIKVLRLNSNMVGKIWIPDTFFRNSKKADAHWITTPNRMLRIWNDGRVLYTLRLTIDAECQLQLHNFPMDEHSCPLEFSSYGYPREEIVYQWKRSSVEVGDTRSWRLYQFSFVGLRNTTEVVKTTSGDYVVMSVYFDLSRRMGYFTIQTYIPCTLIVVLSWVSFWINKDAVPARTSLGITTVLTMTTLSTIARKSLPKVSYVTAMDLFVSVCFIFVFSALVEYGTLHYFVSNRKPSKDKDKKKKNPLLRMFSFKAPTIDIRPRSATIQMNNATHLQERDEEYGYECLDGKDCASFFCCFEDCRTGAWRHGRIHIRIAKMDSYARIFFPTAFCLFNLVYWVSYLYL
Summary of the method: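 tsA201 cells transfected with 1 μg α (1, 2, 3 or 5), 1 μg β2 and 3 μg γ2S cDNA (Polyfect). Cells replated onto poly-D-lysine plates and assayed 16–24 h later. Loaded with FMP blue dye in Krebs buffer pH 7.4 for 30 min at 37 °C.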

[5] = target: T3, GABA-A receptor; alpha-1/beta-2/gamma-2 (Homo sapiens) (UniProt P14867+P47870+P18507); test: Agonist activity at human GABAA alpha1beta2gamma2S receptor expressed in TSA201 cells at 300 to 500 uM after 1 min by FLIPR assay; type: cell-based
[6] = target: T1, Gamma-aminobutyric acid receptor subunit rho-1; test: Agonist activity at human GABAA rho1 receptor expressed in HEK293 cells at up to 300 uM by patch clamp electrophysiology assay; type: cell-based
[7] = target: T3, GABA-A receptor; alpha-1/beta-2/gamma-2 (Homo sapiens); test: Agonist activity at human GABAA alpha1beta2gamma2S receptor expressed in HEK293 cells by patch clamp electrophysiology assay relative to GABA; type: cell-based
[8] = target: T2, GABA-A receptor; alpha-1/beta-2/gamma-2; test: Agonist activity at human GABAA alpha1beta2gamma2S receptor expressed in HEK293 cells by patch clamp electrophysiology assay; type: cell-based

T1 sequence (P24046 whole entry): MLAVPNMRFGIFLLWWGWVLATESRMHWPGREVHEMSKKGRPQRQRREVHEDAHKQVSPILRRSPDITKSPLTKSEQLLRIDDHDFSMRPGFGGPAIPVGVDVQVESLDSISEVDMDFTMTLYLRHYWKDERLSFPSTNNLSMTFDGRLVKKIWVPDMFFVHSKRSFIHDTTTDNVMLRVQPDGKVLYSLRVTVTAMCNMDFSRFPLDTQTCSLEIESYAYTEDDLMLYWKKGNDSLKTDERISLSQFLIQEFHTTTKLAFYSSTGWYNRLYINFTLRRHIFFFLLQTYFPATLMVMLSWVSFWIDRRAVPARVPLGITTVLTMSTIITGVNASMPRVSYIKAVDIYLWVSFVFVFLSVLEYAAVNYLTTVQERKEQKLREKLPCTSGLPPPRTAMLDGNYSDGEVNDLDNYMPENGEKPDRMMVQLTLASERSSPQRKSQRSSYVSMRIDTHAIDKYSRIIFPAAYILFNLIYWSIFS

`On1cc2c(n1)CCNC2` showed a Ki [1] greater than 100 µM.

With `NCc1cn(O)nc1-c1ccc(-c2ccccc2)cc1` the Activity [2] was “inactive”, the EC50 [3] was greater than 500 µM and the EC50 [4] was greater than 300 µM. The Activity [5] was “inactive”, the Ki [1] was 13 µM and the pKi [1] was 4.89.

Molecule `NCc1cn(O)nc1-c1ccccc1` has an EC50 [3] greater than 500 µM, an EC50 [4] greater than 500 µM and a Ki [1] greater than 100 µM.

For `NCc1cn(O)nc1CCc1ccccc1`, the Ki [1] was greater than 100 µM.

Molecule `NCc1cn(O)nc1Cc1ccccc1` has a Ki [1] greater than 100 µM.

`CCc1nn(O)cc1CN` showed an EC50 [3] greater than 500 µM, an EC50 [4] greater than 500 µM and a Ki [1] of 94 µM. The pKi [1] was 4.03.

In the case of `NCc1cn(O)nc1CCc1ccncc1`, the Ki [1] is reported as greater than 100 µM.

With `NCc1cn(O)nc1N` the Ki [1] was greater than 100 µM.

With `Cc1c(CN)cnn1O` the Activity [6] was “inactive”, the Rmax [7] was greater than 64% and the EC50 [3] was greater than 500 µM. The EC50 [4] was greater than 500 µM, the EC50 [8] was greater than 10 µM and the Ki [1] was 15 µM. For the same molecule, the pKi [1] was 4.82.

For `NCc1cn(O)nc1-c1cccc(-c2ccccc2)c1`, the Activity [2] was “inactive”, the EC50 [3] was greater than 500 µM and the EC50 [4] was greater than 500 µM. The Activity [5] was “inactive”, the Ki [1] was 17 µM and the pKi [1] was 4.81.
